Measurements as given in PMC10939825 (Chemistry (Weinheim an der Bergstrasse, Germany), 2024).

Key:
MRSA JE2 = experiment: Zeta potential of treated bacteria by DLS; assay type: cell-based, Staphylococcus aureus; settings: 1 hour treatment
How it was run: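 Bacteria were cultured 18–20 h, resuspended in PBS and adjusted to 5 X 10^7 CFU/mL. They were treated 1 h with test compound at 10X MIC; test compound was pre-annealed in PBS and aged overnight. Controls were untreated cells, polymyxin B and daptomycin. Zeta potential was then measured by DLS at 25 °C.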

E. coli K12 [1] = experiment: Inner membrane permeabilization assay; assay type: cell-based, Escherichia coli; settings: E. coli K12, 0.5, 1 and 2X MIC, monitored for 180 mins, absorbance 415 nm, 37 °C, triplicate
How it was run: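 Assay for β-galactosidase release into the medium using ONPG as substrate, adapted from a published method. Test compound was dissolved in PBS at 1 mg/mL, annealed at 80 °C for 30 min, aged overnight, then diluted in PBS or media. Controls were polymyxin B (positive) and bacteria with ONPG and PBS (negative). o-Nitrophenol absorbance at 415 nm was read at intervals at 37 °C.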

E. coli K12 [2] = experiment: Zeta potential of treated bacteria by DLS; assay type: cell-based, Escherichia coli; settings: E. coli K12, PAs at 10X MIC
A. baumannii [3] = experiment: Membrane permeability, PI uptake; assay type: cell-based, Acinetobacter baumannii; settings: 1 and 2X MIC, 2 hours
How it was run: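 Bacteria washed and resuspended at 0.3 McFarland in 5 mM HEPES/20 mM glucose, pH 7.4, with propidium iodide at 7.5 μg/mL final. Test compound was given to MRSA JE2 at 0.5, 1 and 2X MIC and to A. baumannii at 1 and 2X MIC. Controls were untreated cells, polymyxin B and daptomycin. Incubated 2 h at 37°C; fluorescence read at ex 535 nm/em 615 nm.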

A. baumannii [4] = experiment: Membrane depolarization, DiSC 3; assay type: cell-based, Acinetobacter baumannii; settings: 1 and 2X MIC, 2 hours
How it was run: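 Cells suspended at 0.5 McFarland in 5 mM HEPES/20 mM glucose, pH 7.4, with DiSC3(5) at 1 μM final. Test compound at 1 and 2X MIC; controls were untreated cells, polymyxin B and daptomycin. Incubated 2 h at 37°C. Fluorescence read at ex 622 nm/em 670 nm; dye release into medium raises signal.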

Substance | change of bacterial zeta potential (MRSA JE2) | order of membrane permeability (ONPG) (E. coli K12 [1]) | change of bacterial zeta potential (E. coli K12 [2]) | PI intensity (membrane permeability) (A. baumannii [3]) | order of activity, DiSC 3(5) (A. baumannii [4])
daptomycin | induces (slightly) the zeta potential to be more negative |  |  |  | 
Polymyxin B [PMB] |  | PMB > PA 26 > PA 3 > PA 9 | does not show a notable change | significant increase in PI intensity | PA 26 > PMB > PA 9
